Source: PMC9306949 (Clinical Pharmacology in Drug Development, 2022)
Entries after “also recorded” stand apart in the source; their conditions may differ. Read-outs that look alike come from different tables or passages of the source. Marks after values point to notes of the source that are not given here.

Columns and labels:
[1] = monoprotic carboxylic acid; cited from earlier work
[2] = physiologically based PK modeling; cited from earlier work
[3] = Safety: treatment-emergent adverse events; assay type: in vivo, human
[4] = cited from earlier work
[5] = Urine excretion of navtemadlin and M1; assay type: in vivo, human
[6] = tested on: MIC‐1; conditions: patients with solid tumors/MM and AML; cited from earlier work
[7] = cited from earlier work; remark: listed apart in the source
[8] = assay type: in vivo, human; conditions: for exposure in UGT1A1*28 heterozygous poor metabolizers (6/7 TA repeats) vs WT (6/6 TA repeats): Treatment A, n = 16 vs n = 12; for C24: mean (%CV)
[9] = cited from earlier work; remark: listed apart in the source
[10] = tested on: MIC‐1; experiment: Serum MIC-1 pharmacodynamics; assay type: in vivo, human; conditions: for P, baseline predose MIC‐1 concentration / MIC‐1 %CFBC24 (percent change from predose concentration at 24 hours) / MIC‐1 %CFBCmax (percent change from predose concentration at Cmax) / MIC‐1 AUC0‐24 / MIC‐1 AUC0‐inf / MIC‐1 AUC0‐t / MIC‐1 C24 / MIC‐1 FoldC24 (C24/P): serum, mean (%CV)
[11] = tested on: T, B, and natural killer lymphocytes in peripheral blood; experiment: Immunophenotyping of whole blood; assay type: in vivo, human; conditions: periods 1 and 4; absolute counts and percentages
Summary of the method: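 Healthy adults took single 60-mg oral doses of the test compound. Whole blood (K2EDTA) was drawn at screening, predose on day 1 of periods 1 and 4, and on day 5 (96 h postdose). A validated GLP flow cytometry method gave absolute counts and percentages of peripheral T, B and NK lymphocytes.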

[12] = cynomolgus macaques; cited from earlier work
[13] = single 60-mg doses, healthy subjects
[14] = period 1 (old tablet fasted), 0-48 h urine
[15] = Treatment A: 60 mg new tablet fasted
[16] = Treatment B: 60 mg new tablet fed
[17] = Treatment C: 60 mg old tablet fasted

In the case of `CC(C)[C@@H](CS(=O)(=O)C(C)C)N1C(=O)[C@@](C)(CC(=O)O)C[C@H](c2cccc(Cl)c2)[C@H]1c1ccc(Cl)cc1` [Navtemadlin], the pKa [1] is listed as 4.35, the fraction absorbed [2] is listed as roughly 100% and the “All TEAEs: Number of Subjects with TEAE” value ([3]; Treatment A (Combined): new tablet fasted) is listed as 5. The “All TEAEs: Number of Subjects with TEAE” value ([3]; Treatment B: new tablet fed) was 2, the “All TEAEs: Number of Subjects with TEAE” value ([3]; Treatment C: old tablet fasted (period 1)) was “Nine” and the “incidence of constipation (TEAE)” value ([3]; occurred only with treatment C (old tablet, fasted)) was 13%. For the same molecule, the “incidence of headache (TEAE)” value ([3]; occurred with all treatments A, B, and C) was 10%, the “TEAE related to navtemadlin” value ([3]; reported once, treatment B (new tablet fed)) was “Headache” and the “discontinuations due to adverse events” value [3, 13] was “without any discontinuations; also recorded: no subject discontinued due to an AE”. For the same molecule, the “serious adverse events or deaths” value [3, 13] was “No serious adverse events or deaths occurred; also recorded: No deaths or serious AEs occurred”, the “severity of adverse events” value [3, 13] was “mild” and the “dose dependence of exposure” value ([4]; dose range of 15 mg to 480 mg) was “linear”. For the same molecule, the “apparent oral central volume of distribution” value ([4]; patients with solid tumors) was 62.9 L, the “mean amount excreted in urine” value [5, 14] was 12.1 µg and the “mean fraction of dose excreted in urine” value [5, 14] was 0.02%. The urine excretion ([5]; single 60-mg dose, healthy subjects) was “negligible”, the “effect on serum PD marker MIC‐1” value [6] was “dose‐ and plasma concentration–dependent increases” and the “solubility, pH dependence” value [7] was “increases with increasing pH”. For the same molecule, the “delay of tmax after a meal” value ([8]; B vs A: new tablet fed vs fasted) was 1 h, the “exposure in UGT1A1*28 heterozygous poor metabolizers (6/7 TA repeats) vs WT (6/6 TA repeats)” value [8] was “slightly lower” and the “exposure in UGT1A1*28 heterozygous poor metabolizers (6/7 TA repeats) vs WT (6/6 TA repeats)” value ([8]; listed as navtemadlin) was “generally comparable”. For the same molecule, the “time of second peak after dosing (enterohepatic recirculation)” value ([8]; all 3 treatments) was “around 10 hours”, the tmax ([8]; human, plasma, oral, 60 mg) was 2.01 h and the “PK in H. pylori–positive vs H. pylori–negative subjects” value ([8]; n = 12 positive vs n = 18 negative) was “not markedly different; also recorded: not markedly affected”. For the same molecule, the “decrease in extent of exposure (AUC0‐24, AUC0‐t, AUC0‐inf) with a high‐fat meal” value ([8]; new tablet fed vs fasted) was 12% to 18%, the “intersubject variability, AUC0‐24 %CV” value ([8]; new tablet, fasted) was 55% and the “intersubject variability, Cmax %CV” value ([8]; new tablet, fasted) was 66%. For the same molecule, the “difference in median tmax between fed and fasted conditions, significance” value ([8]; new tablet, Wilcoxon signed-rank, alpha level of 0.1) was “statistically significant”, the C24 ([8]; plasma, Treatment A: 60-mg new tablet, fasted) was 37.4 (83.9); 60 ng/mL and the C24 ([8]; plasma, Treatment B: 60-mg new tablet, fed (high-fat meal)) was 29.3 (83.3); 30 ng/mL. For the same molecule, the C24 ([8]; plasma, Treatment C: 60-mg old tablet, fasted) was 29.3 (83.6); 30 ng/mL, the “intrasubject variability of PK parameters” value ([8]; reference formulation: new tablet, fasted) was less than 30% and the “tmax, difference of medians (90%CI)” value ([8]; test-reference: B (new tablet fed) minus A (new tablet fasted)) was 0.5 (0.004‐0.9) ^e , ^f h. The “tmax, difference of medians (90%CI)” value ([8]; test-reference: C (old tablet fasted) minus A (new tablet fasted)) was 0.1 (–0.3 to 0.6) ^e , ^f h, the “protein‐bound” value [9] was 97.5% and the “pharmacodynamic half‐life of MIC‐1 serum elevations” value ([10]; 60‐mg dose, healthy subjects) was greater than 20 h. For the same molecule, the “correlation navtemadlin AUC0‐t vs MIC‐1 AUC0‐t, intercept” value ([10]; Treatment A, AUC in nM • h) was 1.97, the “correlation navtemadlin AUC0‐t vs MIC‐1 AUC0‐t, slope” value ([10]; Treatment A, AUC in nM • h) was 0.0006 and the “P, baseline predose MIC‐1 concentration” value ([10]; Treatment A: 60 mg new tablet fasted (periods 2-4)) was 170 (119.8); 60 pg/mL. The “MIC‐1 %CFBC24 (percent change from predose concentration at 24 hours)” value [10, 15] was 2297 (101); 60%, the “MIC‐1 %CFBCmax (percent change from predose concentration at Cmax)” value [10, 15] was 3759 (103.5); 60% and the “MIC‐1 AUC0‐24” value [10, 15] was 32743 (49.4); 60 pg • h/mL. The “MIC‐1 AUC0‐inf” value [10, 15] was 96215 (51.9); 31 pg • h/mL, the “MIC‐1 AUC0‐t” value [10, 15] was 89409 (48.7); 60 pg • h/mL and the “MIC‐1 C24” value [10, 15] was 1318 (50.5); 60 pg/mL. For the same molecule, the “MIC‐1 FoldC24 (C24/P)” value [10, 15] was 24.0 (96.8); 60, the “P, baseline predose MIC‐1 concentration” value ([10]; Treatment B: 60 mg new tablet fed (periods 2-4)) was 214 (133.2); 30 pg/mL and the “MIC‐1 %CFBC24 (percent change from predose concentration at 24 hours)” value [10, 16] was 1778 (115.5); 30%. For the same molecule, the “MIC‐1 %CFBCmax (percent change from predose concentration at Cmax)” value [10, 16] was 2684 (115.7); 30%, the “MIC‐1 AUC0‐24” value [10, 16] was 29820 (52.7); 30 pg • h/mL and the “MIC‐1 AUC0‐inf” value [10, 16] was 67607 (35.1); 16 pg • h/mL. For the same molecule, the “MIC‐1 AUC0‐t” value [10, 16] was 81332 (54.2); 30 pg • h/mL, the “MIC‐1 C24” value [10, 16] was 1209 (47.7); 30 pg/mL and the “MIC‐1 FoldC24 (C24/P)” value [10, 16] was 18.8 (109.4); 30. For the same molecule, the “P, baseline predose MIC‐1 concentration” value ([10]; Treatment C: 60 mg old tablet fasted (period 1)) was 505 (41); 30 pg/mL, the “MIC‐1 %CFBC24 (percent change from predose concentration at 24 hours)” value [10, 17] was 139 (61.8); 30% and the “MIC‐1 %CFBCmax (percent change from predose concentration at Cmax)” value [10, 17] was 393 (62.5); 30%. For the same molecule, the “MIC‐1 AUC0‐24” value [10, 17] was 34365 (53.4); 30 pg • h/mL, the “MIC‐1 AUC0‐inf” value [10, 17] was 110915 (30.5); 4 pg • h/mL and the “MIC‐1 AUC0‐t” value [10, 17] was 91175 (38.5); 30 pg • h/mL. For the same molecule, the “MIC‐1 C24” value [10, 17] was 1144 (38.4); 30 pg/mL, the “MIC‐1 FoldC24 (C24/P)” value [10, 17] was 2.39 (36); 30 and the “lymphocyte subsets and monocytes, postdose (96 hours) vs predose” value [11] was “did not differ”. The urinary excretion route [12] was “minor excretion route”.
